Source: PubChem BioAssay
Calls of active or inactive are those of the source.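 Rule for the calls, unless noted: active = viability at or below 10% of carrier control in both of two separate runs; inconclusive = viability at or below 10% in only one of the two runs; inactive = the rest.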

How the values were obtained:
[1] = reducers of endogenous Her2 protein level, primary screen, SKBR3 breast tumor cells, AlphaScreen, ATP viability (AID 461;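 active = Her2 level under about 52% in both replicate screens, with viability over 70% of control, limit read from the data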;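 for Her2 level: lower value means less Her2 protein in the cells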;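 for viability: percent of carrier control wells set as 100% viability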); conditions: 18-24 h, measured here: SKBR3 viability, ATP luminescence, at 10 µM
[2] = biological target: Receptor tyrosine-protein kinase erbB-2 (Homo sapiens) (UniProt P04626); assay: as above; conditions: 18-24 h, at 10 µM, stronger effect = lower value
[3] = SK-BR-3 cell growth inhibitors, pilot screen, 24 h, human (AID 572); conditions: SK-BR-3 viability, CellTiter-Glo luminescence, at 10 µM, stronger effect = lower value;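 note: compound exposure lasted between 18 and 24 h rather than exactly 24 h; 100% = carrier-treated control wells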
[4] = HUVEC growth inhibition – cell-based, human, primary screen (AID 575;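 active = viability at or below 30% in both replicate assays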;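 note: 100% = median of untreated cell wells with 0.1% DMSO on each plate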); conditions: HUVEC proliferation, CellTiter-Glo luminescence, 72 h; at 10 µM; stronger effect = lower value
In short: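 Timing: 72 h treatment at 37 °C; material: HUVEC primary cells; technique: CellTiter-Glo luminescence measuring cellular ATP; controls: vehicle and MePR control wells; measure: percent of median DMSO-control luminescence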

[5] = growth inhibitors of H69AR lung tumor, primary screen, human, duplicate replicates (AID 580;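 active = viability at or under a set limit in both replicates, limit being median viability minus 3 SD, cut at about 48% in these data, passing the limit was not always enough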;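 note: 100% = mean luminescence of untreated wells and 0% = no signal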); conditions: H69AR lung tumor cells viability, ATP luminescence, 72 h; at 10 µM; stronger effect = lower value
[6] = reversal of MRP1-mediated doxorubicin resistance, pilot screen, H69AR cells, doxorubicin co-treatment (AID 601;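 active = viability loss from added drug above about 55%, and viability with drug at most 40%, in both replicates, limit read from the data, passing the limit was not always enough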); conditions: CellTiter-Glo, 72 h, at 10 µM; for differential viability (reversal): stronger effect = higher value
[7] = 384-well plate pilot, post-Golgi transport modulator project, inhibition of yeast transport mutant growth (AID 636; in the data active = inhibition above about 31%); conditions: absorbance 615 nm, about 18 h, stronger effect = higher value
[8] = growth suppression of yeast trafficking mutant, preliminary HTS, modulators of trafficking downstream of Golgi apparatus project, 1536-format plate, OD 615 nm (AID 637; in the data active = inhibition above about 30%); conditions: yeast transport mutant growth, absorbance 615 nm, 18 h; stronger effect = higher value
[9] = H69AR cells + 2 uM doxorubicin, measured here: viability with 2 uM doxorubicin, stronger effect = lower value
[10] = H69AR cells, compound alone cytotoxicity

Chain of Receptor tyrosine-protein kinase erbB-2 (Homo sapiens) (P04626 whole entry, looked up): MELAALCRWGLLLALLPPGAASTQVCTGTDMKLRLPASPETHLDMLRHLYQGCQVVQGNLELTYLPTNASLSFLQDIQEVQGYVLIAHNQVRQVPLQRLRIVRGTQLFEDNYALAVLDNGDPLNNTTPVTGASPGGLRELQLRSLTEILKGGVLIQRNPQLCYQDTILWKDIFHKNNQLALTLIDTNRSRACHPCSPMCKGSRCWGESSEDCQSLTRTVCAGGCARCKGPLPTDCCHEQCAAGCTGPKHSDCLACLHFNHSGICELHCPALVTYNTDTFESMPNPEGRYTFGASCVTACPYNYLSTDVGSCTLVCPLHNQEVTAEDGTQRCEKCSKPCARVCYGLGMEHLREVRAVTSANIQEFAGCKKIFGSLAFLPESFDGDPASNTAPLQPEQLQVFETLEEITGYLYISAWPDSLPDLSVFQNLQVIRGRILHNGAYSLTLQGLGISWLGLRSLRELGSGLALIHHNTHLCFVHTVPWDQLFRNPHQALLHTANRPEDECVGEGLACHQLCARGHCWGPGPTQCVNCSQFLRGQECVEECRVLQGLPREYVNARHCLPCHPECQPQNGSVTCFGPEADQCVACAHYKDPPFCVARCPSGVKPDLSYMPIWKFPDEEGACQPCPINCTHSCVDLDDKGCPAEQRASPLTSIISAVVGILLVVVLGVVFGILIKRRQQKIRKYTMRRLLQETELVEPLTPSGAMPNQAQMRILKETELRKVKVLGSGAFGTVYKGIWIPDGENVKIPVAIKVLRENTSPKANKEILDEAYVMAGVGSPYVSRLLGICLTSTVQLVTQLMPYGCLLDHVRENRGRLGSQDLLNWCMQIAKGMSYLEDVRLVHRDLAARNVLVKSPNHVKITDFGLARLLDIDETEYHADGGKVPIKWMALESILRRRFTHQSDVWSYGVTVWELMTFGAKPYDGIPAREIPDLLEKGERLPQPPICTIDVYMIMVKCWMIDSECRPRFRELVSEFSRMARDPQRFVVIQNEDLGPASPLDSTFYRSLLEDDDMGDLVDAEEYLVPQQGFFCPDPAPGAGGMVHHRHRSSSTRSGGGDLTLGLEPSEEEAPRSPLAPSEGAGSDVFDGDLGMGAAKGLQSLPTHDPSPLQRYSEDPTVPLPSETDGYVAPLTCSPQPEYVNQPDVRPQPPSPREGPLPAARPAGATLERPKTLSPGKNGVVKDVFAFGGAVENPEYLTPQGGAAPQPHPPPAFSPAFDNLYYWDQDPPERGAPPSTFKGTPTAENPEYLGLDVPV

O=C(NCc1ccco1)c1cnn2c(C(F)(F)F)cc(-c3ccco3)nc12
viability [1]: 86.5%
Her2 level [2]: 74.5% (inactive)
viability [3]: 86.5% (inactive)
viability [4]: 92.9% (inactive)
viability [5]: 71.8% (inactive)
differential viability (reversal) ([6]; H69AR cells + 2 uM doxorubicin): 0.17% (inactive)
viability [6, 9]: 71.7%
viability [6, 10]: 71.8%
inhibition [7]: -7.26% (inactive)
inhibition [8]: 1.9% (inactive)

COc1ccc2c(c1)C(C)=CC(C)(C)N2C(=O)C(C)N1C(=O)c2ccccc2C1=O (stereo not given)
viability [1]: 109%
Her2 level [2]: 104% (inactive)
viability [3]: 109% (inactive)
viability [4]: 81.6% (inactive)
viability [5]: 85.7% (inactive)
differential viability (reversal) ([6]; H69AR cells + 2 uM doxorubicin): -1.3% (inactive)
viability [6, 9]: 87%
viability [6, 10]: 85.7%
inhibition [7]: -5.71% (inactive)
inhibition [8]: -3.33% (inactive)

OCc1nc2ccccc2n1CC(O)Cn1ccc2ccccc21 (stereo not given)
viability [1]: 97.5%
Her2 level [2]: 116% (inactive)
viability [3]: 97.5% (inactive)
viability [4]: 69.6% (inactive)
viability [5]: 85.2% (inactive)
differential viability (reversal) ([6]; H69AR cells + 2 uM doxorubicin): -15.4% (inactive)
viability [6, 9]: 101%
viability [6, 10]: 85.2%
inhibition [7]: -1.97% (inactive)
inhibition [8]: 8.36% (inactive)

CCN(CC)c1ncc(C)c(=O)[nH]1
viability [1]: 103%
Her2 level [2]: 106% (inactive)
viability [3]: 103% (inactive)
viability [4]: 105% (inactive)
viability [5]: 88.8% (inactive)
differential viability (reversal) ([6]; H69AR cells + 2 uM doxorubicin): -5.64% (inactive)
viability [6, 9]: 94.5%
viability [6, 10]: 88.8%
inhibition [7]: -3.47% (inactive)
inhibition [8]: 19% (inactive)

CSc1nc(N2CCOCC2)c2ccccc2n1
viability [1]: 110%
Her2 level [2]: 100% (inactive)
viability [3]: 110% (inactive)
viability [4]: 93.7% (inactive)
viability [5]: 94.6% (inactive)
differential viability (reversal) ([6]; H69AR cells + 2 uM doxorubicin): 7.67% (inactive)
viability [6, 9]: 87%
viability [6, 10]: 94.6%
inhibition [7]: -2.27% (inactive)
inhibition [8]: -7.87% (inactive)

Cn1c(SCC(=O)Nc2ccc3c(c2)oc2ccccc23)nnc1-c1ccccc1
viability [1]: 83%
Her2 level [2]: 75.5% (inactive)
viability [3]: 83% (inactive)
viability [4]: 53.1% (inactive)
viability [5]: 69.4% (inactive)
differential viability (reversal) ([6]; H69AR cells + 2 uM doxorubicin): -7.74% (inactive)
viability [6, 9]: 77.1%
viability [6, 10]: 69.4%
inhibition [7]: -5.73% (inactive)
inhibition [8]: 5.9% (inactive)

CCCCOC(=O)CNc1nnc(SCC(=O)OCC)[nH]c1=O
viability [1]: 114%
Her2 level [2]: 87% (inactive)
viability [3]: 114% (inactive)
viability [4]: 74.8% (inactive)
viability [5]: 98.6% (inactive)
differential viability (reversal) ([6]; H69AR cells + 2 uM doxorubicin): 11.7% (inactive)
viability [6, 9]: 86.9%
viability [6, 10]: 98.6%
inhibition [7]: -0.91% (inactive)
inhibition [8]: -3.81% (inactive)

COc1ccc(-c2nnc(SCC(=O)c3cc(C)n(Cc4cccs4)c3C)o2)cc1
viability [1]: 99.5%
Her2 level [2]: 114% (inactive)
viability [3]: 99.5% (inactive)
viability [4]: 90.9% (inactive)
viability [5]: 87.5% (inactive)
differential viability (reversal) ([6]; H69AR cells + 2 uM doxorubicin): 1.84% (inactive)
viability [6, 9]: 85.7%
viability [6, 10]: 87.5%
inhibition [7]: 2.6% (inactive)
inhibition [8]: 18.2% (inactive)

Cc1ccc(C(=O)CC2(O)C(=O)N(CN3CCOCC3)c3ccccc32)cc1 (stereo not given)
viability [1]: 100%
Her2 level [2]: 90.5% (inactive)
viability [3]: 100% (inactive)
viability [4]: 85.9% (inactive)
viability [5]: 94.6% (inactive)
differential viability (reversal) ([6]; H69AR cells + 2 uM doxorubicin): -5.11% (inactive)
viability [6, 9]: 99.7%
viability [6, 10]: 94.6%
inhibition [7]: -3.55% (inactive)
inhibition [8]: -4.83% (inactive)

O=c1c2c(nc3nc(CCc4ccccc4)[nH]n13)CCC2
viability [1]: 112%
Her2 level [2]: 92% (inactive)
viability [3]: 112% (inactive)
viability [4]: 86.6% (inactive)
viability [5]: 91% (inactive)
differential viability (reversal) ([6]; H69AR cells + 2 uM doxorubicin): 14% (inactive)
viability [6, 9]: 77%
viability [6, 10]: 91%
inhibition [7]: -6% (inactive)
inhibition [8]: 0.16% (inactive)

COc1ccc2c(c1OC)C(=O)OC2Nn1cncn1 (stereo not given)
viability [1]: 95.5%
Her2 level [2]: 96.5% (inactive)
viability [3]: 95.5% (inactive)
viability [4]: 109% (inactive)
viability [5]: 103% (inactive)
differential viability (reversal) ([6]; H69AR cells + 2 uM doxorubicin): 3.5% (inactive)
viability [6, 9]: 99.3%
viability [6, 10]: 103%
inhibition [7]: -4.08% (inactive)
inhibition [8]: 0.33% (inactive)

N#C/C(C(=O)N1CCOCC1)=C1/SC(Cc2ccccc2)C(=O)N1c1ccccc1 (stereo not given)
viability [1]: 92%
Her2 level [2]: 90.5% (inactive)
viability [3]: 92% (inactive)
viability [4]: 99.4% (inactive)
viability [5]: 98.4% (inactive)
differential viability (reversal) ([6]; H69AR cells + 2 uM doxorubicin): -3.21% (inactive)
viability [6, 9]: 102%
viability [6, 10]: 98.4%
inhibition [7]: -3.55% (inactive)
inhibition [8]: -4.91% (inactive)

Cc1nnc(SCC(=O)N2CCC(C(=O)Nc3nccs3)CC2)n1Cc1ccccc1
viability [1]: 91.5%
Her2 level [2]: 80% (inactive)
viability [3]: 91.5% (inactive)
viability [4]: 96.2% (inactive)
viability [5]: 91.5% (inactive)
differential viability (reversal) ([6]; H69AR cells + 2 uM doxorubicin): 5.37% (inactive)
viability [6, 9]: 86.1%
viability [6, 10]: 91.5%
inhibition [7]: -3.87% (inactive)
inhibition [8]: 0.33% (inactive)

COc1cccc(C(=O)Nc2ccc(N(C)C)cc2)c1OC
viability [1]: 97%
Her2 level [2]: 78.5% (inactive)
viability [3]: 97% (inactive)
viability [4]: 90% (inactive)
viability [5]: 90.9% (inactive)
differential viability (reversal) ([6]; H69AR cells + 2 uM doxorubicin): 10.3% (inactive)
viability [6, 9]: 80.5%
viability [6, 10]: 90.9%
inhibition [7]: -3.68% (inactive)
inhibition [8]: -1.27% (inactive)

COc1cc2c(cc1OC)C(C)N(C(=O)c1cc3n(n1)C(C(F)(F)F)CC(c1ccco1)N3)CC2 (stereo not given)
viability [1]: 108%
Her2 level [2]: 68.5% (inactive)
viability [3]: 108% (inactive)
viability [4]: 62% (inactive)
viability [5]: 75% (inactive)
differential viability (reversal) ([6]; H69AR cells + 2 uM doxorubicin): -14.3% (inactive)
viability [6, 9]: 89.3%
viability [6, 10]: 75%
inhibition [7]: -6% (inactive)
inhibition [8]: 4.26% (inactive)

CC(C)NC(=O)CSCc1ccccc1Cl
viability [1]: 96%
Her2 level [2]: 95% (inactive)
viability [3]: 96% (inactive)
viability [4]: 86.8% (inactive)
viability [5]: 94.8% (inactive)
differential viability (reversal) ([6]; H69AR cells + 2 uM doxorubicin): 18% (inactive)
viability [6, 9]: 76.8%
viability [6, 10]: 94.8%
inhibition [7]: -3.33% (inactive)
inhibition [8]: 0.97% (inactive)
